According to ChEMBL document CHEMBL1154100, “Tetrahydroisoquinolines as dopaminergic ligands: 1-Butyl-7-chloro-6-hydroxy-tetrahydroisoquinoline, a new compound with antidepressant-like activity in mice” (Bioorg Med Chem, 2009):
Active and inactive are the calls of the source. No cut-off for these calls is given here.

Key:
Mus musculus = assay: Antidepressant-like activity in NMRI mouse assessed as reduction in immobility time at 16 mg/kg, ip by forced swimming test relative to control; format: functional; set-up: scale not given: the % may be the effect or the level left; settings: route intraperitoneal
Outline: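 Naive male NMRI mice (25–30 g) were used in randomized groups of n = 10 and tested in the dark phase. Injections (10 mL/kg) were given 30 min before testing, and saline was the vehicle. Each animal, not pre-tested, swam for 6 min in a cylinder 12 cm wide holding 13 cm of water at 23–24 °C. Immobility was scored over the last 4 min, and groups were compared with ANOVA and Fisher PLSD.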

D(1A) dopamine receptor = D(1A) dopamine receptor (Rattus norvegicus, UniProt P18901); assay: Displacement of [3H]SCH23390 from dopamine D1 receptor in Wistar rat striatal membrane by liquid scintillation counting; format: cell membranes, Striatum
Chain of D(1A) dopamine receptor (P18901 whole entry): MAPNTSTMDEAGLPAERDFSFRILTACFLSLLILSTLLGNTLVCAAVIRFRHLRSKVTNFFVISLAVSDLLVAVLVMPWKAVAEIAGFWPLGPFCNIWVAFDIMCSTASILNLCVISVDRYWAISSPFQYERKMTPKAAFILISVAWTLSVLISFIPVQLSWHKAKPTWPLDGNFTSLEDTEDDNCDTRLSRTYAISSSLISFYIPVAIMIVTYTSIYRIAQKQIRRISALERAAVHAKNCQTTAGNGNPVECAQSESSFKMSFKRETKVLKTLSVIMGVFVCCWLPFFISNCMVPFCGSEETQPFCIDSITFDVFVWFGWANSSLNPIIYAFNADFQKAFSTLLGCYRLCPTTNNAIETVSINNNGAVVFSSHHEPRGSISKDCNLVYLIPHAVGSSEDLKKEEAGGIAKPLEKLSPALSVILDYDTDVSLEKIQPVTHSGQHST
Outline: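 Female Wistar rat striatum homogenized in 50 mM Tris-HCl pH 7.4, then washed twice at 49,000g. Membranes were resuspended in Tris-ions buffer (NaCl, CaCl2, KCl, MgCl2, 0.1% ascorbate). [3H]-SCH23390 displacement was read by filtration and scintillation counting. Ki was derived using KD 0.36 nM; 3–6 independent runs in duplicate, mean SEM.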

D(2) dopamine receptor = D(2) dopamine receptor (Rattus norvegicus, UniProt P61169); assay: Displacement of [3H]raclopride from dopamine D2 receptor in Wistar rat striatal membrane by liquid scintillation counting; format: cell membranes, Striatum
Chain of D(2) dopamine receptor (P61169 whole entry): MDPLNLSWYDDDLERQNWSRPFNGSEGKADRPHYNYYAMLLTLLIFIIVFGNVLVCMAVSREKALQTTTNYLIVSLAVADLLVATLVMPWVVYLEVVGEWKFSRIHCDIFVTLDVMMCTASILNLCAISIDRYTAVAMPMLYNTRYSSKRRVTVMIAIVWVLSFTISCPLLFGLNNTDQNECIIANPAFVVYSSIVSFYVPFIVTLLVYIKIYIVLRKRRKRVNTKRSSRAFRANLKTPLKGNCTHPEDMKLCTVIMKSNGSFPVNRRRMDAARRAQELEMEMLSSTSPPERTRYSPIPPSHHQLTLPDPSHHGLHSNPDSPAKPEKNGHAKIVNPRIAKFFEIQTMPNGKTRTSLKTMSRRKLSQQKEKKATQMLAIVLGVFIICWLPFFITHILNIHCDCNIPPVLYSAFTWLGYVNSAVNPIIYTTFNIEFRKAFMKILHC
Outline: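 Striata from female Wistar rats (200–220 g) were homogenized in 50 mM Tris-HCl (pH 7.4) and centrifuged twice at 49,000g for 15 min at 4 °C. Membranes were resuspended in Tris buffer containing 120 mM NaCl, 2 mM CaCl₂, 5 mM KCl, 1 mM MgCl₂ and 0.1% ascorbic acid (pH 7.4). Samples were filtered, washed with cold buffer and counted by scintillation. Ki was derived using a [³H]raclopride KD of 1,25 nM, from 3–6 determinations run in duplicate.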

Rattus norvegicus = organism: Rattus norvegicus; assay: Selectivity for Wistar rat dopamine D2 receptor over Wistar rat dopamine D1 receptor
[1] = target: Sodium-dependent dopamine transporter (Rattus norvegicus) (UniProt P23977); assay: Inhibition of DAT in Wistar rat striatal synaptosomes at 100 uM by [3H]dopamine uptake assay; format: subcellular; settings: Brain
Chain of Sodium-dependent dopamine transporter (Rattus norvegicus) (P23977 whole entry): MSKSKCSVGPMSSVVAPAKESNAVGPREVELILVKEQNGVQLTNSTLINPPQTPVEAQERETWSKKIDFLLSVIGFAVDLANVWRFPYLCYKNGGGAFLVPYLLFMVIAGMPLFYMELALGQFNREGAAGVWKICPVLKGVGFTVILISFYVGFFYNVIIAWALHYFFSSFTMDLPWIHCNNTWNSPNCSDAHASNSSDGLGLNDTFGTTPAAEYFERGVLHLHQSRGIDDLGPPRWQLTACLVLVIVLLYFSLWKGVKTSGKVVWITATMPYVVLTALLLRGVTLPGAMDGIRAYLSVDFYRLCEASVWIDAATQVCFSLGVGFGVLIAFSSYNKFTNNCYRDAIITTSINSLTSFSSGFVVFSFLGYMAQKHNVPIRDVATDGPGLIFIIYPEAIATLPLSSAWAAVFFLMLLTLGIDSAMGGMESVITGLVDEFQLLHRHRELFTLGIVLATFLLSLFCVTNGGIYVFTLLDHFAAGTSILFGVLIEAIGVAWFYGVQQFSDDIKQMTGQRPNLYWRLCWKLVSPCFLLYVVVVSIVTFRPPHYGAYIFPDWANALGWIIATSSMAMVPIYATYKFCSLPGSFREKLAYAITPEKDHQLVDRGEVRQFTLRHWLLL
Outline: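 Synaptosomes were prepared from female Wistar rat striatum at 0–4 °C. Tissue was homogenized in 0.32 M sucrose, spun twice at 1000g for 10 min, and the pooled supernatants were spun at 16,000g for 30 min. The pellet was taken up in Krebs medium (pH 7.6, with glucose). Samples were preincubated for 10 min at 37 °C with pargyline, then given 0.5 nM final [³H]dopamine for 10 min. Uptake was stopped by ice-cold dilution and rapid fiberglass filtration.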

SMILES	Ki (D(1A) dopamine receptor) [nM]	Ki (D(2) dopamine receptor; read-out: pKi (converted)) [nM]	fold change (FC) (Rattus norvegicus)	Activity [1]	Ki (D(2) dopamine receptor; read-out: Ki) [nM]	Activity (Mus musculus) [%]
CN(C)CCCN1c2ccccc2CCc2ccccc21 [IMIPRAMINE]	–	–	–	–	–	32
Oc1cc2c(cc1Cl)CCNC2c1ccccc1 (stereo unspecified)	247	1120	0.2	inactive	–	–
CCCCC1NCCc2cc(Cl)c(OC)cc21 (stereo unspecified)	17300	780	20	inactive	–	–
CCCCC1c2cc(OC)c(Cl)cc2CCN1C (stereo unspecified)	7280	3770	2.7	inactive	–	–

Continued, in another order:

Ki (D(1A) dopamine receptor) [nM]	Ki (D(2) dopamine receptor; read-out: pKi (converted)) [nM]	fold change (FC) (Rattus norvegicus)	Activity [1]	Ki (D(2) dopamine receptor; read-out: Ki) [nM]	SMILES	Activity (Mus musculus) [%]
40.3	504	0.07	inactive	–	CN1CCc2cc(Cl)c(O)cc2C1c1ccccc1 (stereo unspecified)	–
326	66.4	4.8	inactive	71	Oc1cc2c(cc1Cl)CCNC2Cc1ccccc1 (stereo unspecified)	–
1640	1530	0.8	inactive	–	COc1cc2c(cc1Cl)CCN(C)C2Cc1ccccc1 (stereo unspecified)	–
